Assay results from the EternaBench riboswitch data.

System: MS2 coat protein
Assay: apparent Kd, MS2 coat protein; higher = weaker binding; RNA-MaP array; FMN 200 µM where present
Procedure, shortened: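 Binding was read on Illumina sequencing-chip clusters where stalled E. coli RNA polymerase had transcribed each design. A titration of SNAP-549-labelled MS2 coat protein began at 0.7 or 1.5 nM and doubled to 3 µM, once without ligand and once with constant ligand, in 100 mM Tris-HCl pH 7.5, 80 mM KCl, 4 mM MgCl2, BSA, DTT, yeast tRNA and Tween-20. The apparent Kd is the median of filtered per-cluster binding-curve fits, based on green signal normalised to red-channel RNA signal and control-cluster median Fmax.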

[1] = designed as: OFF switch for flavin mononucleotide, no ligand
[2] = ligand present: flavin mononucleotide, designed as: OFF switch for flavin mononucleotide
[3] = designed as: ON switch for flavin mononucleotide, no ligand
[4] = ligand present: flavin mononucleotide, designed as: ON switch for flavin mononucleotide

| Sequence | apparent Kd [1] | apparent Kd [2] | apparent Kd [3] | apparent Kd [4] |
| --- | --- | --- | --- | --- |
| CCAGUGUUAGGAUAUGAUACUAAUGGAUAGCAUUCCGCAGUUUAGAAGGGACAUGAGGAUCACCCAUGUACGGG | 144 nM | 139 nM | – | – |
| UGUGUGAGACAGGAUAUGCCAGAUGUAUUACUGGUAGAAGGGUCUACAUGAGGAUCACCCAUGUGGCCGGCCGG | 27.1 nM | 61.8 nM | – | – |
| UUUUAGUCAGGAUAUACAUUUUUUUAAUUAUUUAUAAUAUUACAUGAGGAUCACCCAUGUAGAAGGGACAUUUU | 28.6 nM | 26.2 nM | – | – |
| GUCAGCUCGAGAGGAUAUACAACACUGCUUCGGCAGUGUAUUAAGAUCACAUGAGGAUCACCCAUGUAGAAGGCACGAGCUGAU | 9.31 nM | 89.2 nM | – | – |
| ACAUGAGAUCUAGGAUAUAUUGUACCUACAUGUGACAUGAGGAUCACCCAUGUGGUAAGUAUGACAUAGAAGGAGAAGAUAUGU | – | – | 71 nM | 54.3 nM |
| UUAGCGCGAGGAUAUGCGGUUUGUGCUUUGGGCCCUGGCGUACAUGAGGAUCACCCAUGUAGAAGGCGUGUUGU | 24.7 nM | 24.8 nM | – | – |
| GGAUGGACCCAGAAGGGCAGAUUCCGAGGGAUUUGAGAUGAGCGGAUAUGUAGGAUAUGGGUGGACAUGAGGAUCACCCAUGUC | – | – | 231 nM | 46.6 nM |
| GUACGUGGACAGAAGGCGACAUGAGGAUCACCCAUGUUGGCUCGGGUACGAGCGAUCCGCGUGAUUGAGGAUAUGUCUGCGGGC | 20 nM | 80.8 nM | – | – |
| GUUUCACAUGAGGAUCACCCAUGUGAGGAUAUGGUUUCGCUGGCCGUAGCCAGUGGAACCAGAAGGCGCGUGAU | 60.7 nM | 71.1 nM | – | – |
| UCUCAACAUGAGGAUCACCCAUGUGAGGAUAUGAUGCAGCAGUGGUCUACGCUGUGCAUCAGAAGGCACAUGUG | 137 nM | 48.2 nM | – | – |
| GUGAAACAUGAGGAUCACCCAUGUGAGGAUAUGUUUUAGUACUGGAGACAGUACAUCUAUAGAAGGCACAAUGG | 68.2 nM | 89.1 nM | – | – |
| GAAAACAGAGGAUAUACAAAAUUAUGACGAAAGUCAUAAAAACAUGAGGAUCACCCAUGUAGAAGGCUGAAGAA | 29 nM | 26.9 nM | – | – |
| UUAAAUCAUGUAGGAUAUCCGAUGCGAAGCGUUGGAGAAGGACAUGAGGAUCACCCAUGUUCUAGCGUCUGAGUACAGAUGCAA | 30.6 nM | 140 nM | – | – |
| UGGACCAGUACAGGAUAUGGUGACGCACAUGAGGAUCACCCAUGUCCGCAGCGUGCUCAGCACGCCCAGAAGGGUACUGAUUCG | – | – | 718 nM | 76.4 nM |
| AACGCGUCAGGAUAUAGCGUAAUUUAGGUAGUACGACCAUACUAGAAGGGACAUGAGGAUCACCCAUGUGGGUA | 212 nM | 118 nM | – | – |
| UCUGAUUGGUGAGGAUAUACAUAAUUUAUGACUGUAGAAGGCACAAACCUCAAGACAUGAGGAUCACCCAUGUGGUAUUUAGAU | 348 nM | 506 nM | – | – |
| CUUUUGUGAGGAUAUUAGUAGUAAAAAAAUAAAAUUACUACUGAGAAGGCACAUGAGGAUCACCCAUGUUCCUC | 31.4 nM | 213 nM | – | – |
| UUUUUUAUCGUAGGAUAUAGGUUGAAUAAUAGACUAGAAGGACGUGACAUGAGGAUCACCCAUGUUUUUUAAGUGUCGAAGUGU | – | – | 26.9 nM | 25.7 nM |
| CUGACAGUGUAGCGCGUCUAGCCAGAGGAUAUCCACAUGAGGAUCACCCAUGUCAUGUCCUCGCGGGAGAAGGCUGGCUUGGCG | 204 nM | 54.3 nM | – | – |
| UGUGCCUCGAGAGGAUAUAACAUGAGGAUCACCCAUGUAACAGAGGUGGAAACACCUCUGAAAUGUUAGAAGGCUCGAGGCACA | 46.6 nM | 57 nM | – | – |
| GAGCGAAAGCUCAAUGUCGAUAGCAGAAGGACAUCCUUUAACAUGAAAACAUGAGGAUCACCCAUGUAGGAUAUGCUAUCGACU | 6.66 nM | 7.92 nM | – | – |

| Sequence | apparent Kd [1] | apparent Kd [2] | apparent Kd [3] | apparent Kd [4] |
| --- | --- | --- | --- | --- |
| GCACGAGACUAAGGAUAUGGUGUACCUACAUGUAACAUGAGGAUCACCCAUGUGGUAAGUAUGAUUCAGAAGGUAGAGACGUGC | – | – | 33.2 nM | 20 nM |
| CGGCCCGAUCGAGGAUAUAAGUCUAGGACAUGAGGAUCACCCAUGUAUGUCUUAGAAGGCGAUCGGGCCAGCCUGUUACAGGCA | – | – | 28.5 nM | 6.43 nM |
| ACAUACAUGACAUGACAUGAGGAUCACCCAUGUCCAUGUUACAAGGAUAUGUACAUGAAACAUGUACAGAAGGUGUAUUGGACU | 13.1 nM | 18 nM | – | – |
| GGGUGACAUGAGGAUCACCCAUGUCAGGAUAUGGGCUCGGGCUCGAAAGGGCUCGGGCUCAGAAGGGACUGCCC | 56 nM | 170 nM | – | – |
| AUACUCAUGUAAGGAUAUGCAGCCGUUUCGGCUGCAGAAGGUACUAUAAUACAUGAGGAUCACCCAUGUCCCUCGCAUUGCGAG | – | – | 657 nM | 85.9 nM |
| ACAUGAGGAUCACCCAUGUAUUACAUGGUUAUGUUUAUUAACAGAAGGCGAAAUUACCACUGAAUCGAGGAUAUGUAUUCUAUA | 53.4 nM | 45.1 nM | – | – |
| AAAAUGGUCUAGGAUAUGACAAAUCUGAGCACGUCAGAAGGAGACACAUGAGGAUCACCCAUGUGGGUGCGAAA | 36.1 nM | 189 nM | – | – |
| UAUAUAUAGUAAGGAUAUGUAUUUCUUUUAUAAACAGAAGGUACUGACAUGAGGAUCACCCAUGUUUUAGUGUGGGCAUGUAGA | 81.2 nM | 116 nM | – | – |
| AUAUCCUAGAUAGGAUAUACUGAGGUUGAAUGGGUAGAAGGAUCGUUAGGGUGGACUACAUGAGGAUCACCCAUGUUGUUUAUU | – | – | 213 nM | 208 nM |
| UCGUUGUCAGGAUAUCGUGUAUACAACUUUAGUUUUAUGUUCGAGAAGGGACAUGAGGAUCACCCAUGUUACGU | 65 nM | 239 nM | – | – |
| CUACCUUAUGAGAAGGCGGUCAUGAAACAUGAUCGAGGAUAUCAUGUAAACAUGAGGAUCACCCAUGUAUGGGUAUUAUGGUAU | – | – | 146 nM | 26.4 nM |
| UUUGUACAUGAGGAUCACCCAUGUCAGGAUAUGUCAUCGCCGUCCGACGGCCGGCGUCACAGAAGGGACAUGCA | 27.8 nM | 78.1 nM | – | – |
| AACCGCGACCGGCCUGGCACGUCGAGAAGGGUACGUGACUUGCUUUACAUGAGGAUCACCCAUGUACAGGAUAUCGAAUAGCCG | 8.4 nM | 11 nM | – | – |
| CCAUCUUGUCGAGGAUAUAUUAACAUGACAUGAGACACAUGAGGAUCACCCAUGUAUGUUGUUGUAUAGAAGGCGACUACAUGA | – | – | 50.4 nM | 51.2 nM |
| UCCGGAGUAGGAUAUACGGUGUAAUGACACGGCGUCGAUCAACAUGAGGAUCACCCAUGUAGAAGGACUGCGUC | 14.4 nM | 15.9 nM | – | – |
| UUAAUUAAUUAAUUGCAGAAUUACAUGAGGAUCACCCAUGUAUAGGAUAUCGUCAGGAAUACUGACGAGAAGGAUACAAACUGC | 17.9 nM | 20.7 nM | – | – |
| AAUUAUUUAUGAGGAUAUUGUGGUGAAACACCACAAGAAGGCAUGAUACACAUGAGGAUCACCCAUGUGAGCCUGAUGCUUAUG | 16.7 nM | 20.1 nM | – | – |
| AGGUGUAGAGGAUAUCUCUUCUCUCACAUGAGGAUCACCCAUGUUCUAAAGUCCAAGGAGAGAGAAGGCUACACCA | 19.8 nM | 15.6 nM | – | – |
| GGUACUCAAAGAGUACUUGGUCGAACAUGAGGAUCACCCAUGUAGGAUAUGUAAAGCAAGAAGUAACAGAAGGACAUGUGCAGC | 13.1 nM | 17.1 nM | – | – |
| GCAGCUAUUAUUAUACAUGAGGAUCACCCAUGUUACAUGUGUAAGGAUAUUGAUGUUUAUAUAAUCAAGAAGGUACGAUGCUGC | – | – | 12.6 nM | 8.59 nM |
| GUGUUUGAUGAGGAUAUCGAUGUGGGUACAUAGCGAGAAGGCAUUACAUGAGGAUCACCCAUGUAGUGUGGGUU | 25 nM | 56.7 nM | – | – |
